# Results published in ChEMBL document CHEMBL1139369, “Discovery and structure-activity relationship of P1-P3 ketoamide derived macrocyclic inhibitors of hepatitis C virus NS3 protease” (J Med Chem, 2009).
# Calls of active or inactive are those of the source. The calls are words filed in the database; no cut-off is given here.
# System: Hepatitis C virus
# Assay: Antiviral activity against HCV by genotype 1 replicon based cellular assay
# Format: functional, Hepacivirus hominis
# Conditions: not given
row,EC90 [nM],Structure (SMILES)
1,100,"C=CCNC(=O)C(=O)[C@@H]1CCCCCCCCC[C@H](NC(=O)N[C@H](CN2C(=O)c3ccccc3C2=O)C(C)(C)C)C(=O)N2CC3C([C@H]2C(=O)N1)C3(C)C (single isomer, unassigned)"
2,400,"CC1(NC(=O)N[C@H]2CCCCCCCCCC[C@@H](C(=O)C(N)=O)NC(=O)[C@@H]3C4C(CN3C2=O)C4(C)C)CCCCC1 (single isomer, unassigned)"
3,480,"C=CCNC(=O)C(=O)[C@@H]1CCCCCCCCC[C@H](NC(=O)N[C@H](C(=O)C2CC2)C(C)C)C(=O)N2CC3C([C@H]2C(=O)N1)C3(C)C (single isomer, unassigned)"
4,15,"C=CCNC(=O)C(=O)[C@@H]1CCCCCCCCC[C@H](NC(=O)N[C@H](CN2C(=O)C3CCC(C3)C2=O)C(C)(C)C)C(=O)N2CC3C([C@H]2C(=O)N1)C3(C)C (single isomer, unassigned)"
5,250,"CN(C[C@@H](NC(=O)N[C@H]1CCCCCCCCC[C@@H](C(=O)C(N)=O)NC(=O)[C@@H]2C3C(CN2C1=O)C3(C)C)C(C)(C)C)S(C)(=O)=O (single isomer, unassigned)"
6,180,"CC1(C)C2CN3C(=O)[C@@H](NC(=O)N[C@H](C(=O)C4CC4)C4CCCCC4)CCCCCCCCC[C@@H](C(=O)C(N)=O)NC(=O)[C@@H]3C21 (single isomer, unassigned)"
7,100,"CC(C)[C@H](NC(=O)N[C@H]1CCCCCCCCC[C@@H](C(=O)C(N)=O)NC(=O)[C@@H]2C3C(CN2C1=O)C3(C)C)C(=O)C1CC1 (single isomer, unassigned)"
8,900,"CC(C)(C)OC(=O)N[C@H]1CCCCCCCCCC[C@@H](C(=O)C(N)=O)NC(=O)[C@@H]2C3C(CN2C1=O)C3(C)C (single isomer, unassigned)"
9,350,"CC(C)(C)NC(=O)N[C@H](C(=O)N1CC2C([C@H]1C(=O)NC(CC1CCC1)C(=O)C(N)=O)C2(C)C)C(C)(C)C (single isomer, unassigned) [BOCEPREVIR]"

# Same assay, conditions: Hepacivirus hominis
row,Structure (SMILES),Activity
1,"CC(C)(C)NC(=O)C(=O)[C@@H]1CCCCCCCCCC[C@H](NC(=O)OC(C)(C)C)C(=O)N2CC3C([C@H]2C(=O)N1)C3(C)C (single isomer, unassigned)",inactive

# Target: not listed separately
# Assay: Binding affinity to HCV NS3 protease
# Set-up: species or system Hepacivirus hominis
# Conditions: not given
row,Ki [nM],Structure (SMILES)
1,250,C=CCCCC[C@H](NC(=O)[C@@H]1[C@H]2[C@@H](CN1C(=O)[C@H](CCCCC=C)NC(=O)OC(C)(C)C)C2(C)C)C(=O)C(N)=O
2,14,"CCCNC(=O)C(=O)[C@@H]1CCCCCCCCC[C@H](NC(=O)N[C@H](CN(C)S(=O)(=O)c2cccs2)C(C)(C)C)C(=O)N2CC3C([C@H]2C(=O)N1)C3(C)C (single isomer, unassigned)"
3,21,"CN(C[C@@H](NC(=O)N[C@H]1CCCCCCCCC[C@@H](C(=O)C(=O)NCC2CC2)NC(=O)[C@@H]2C3C(CN2C1=O)C3(C)C)C(C)(C)C)S(=O)(=O)c1cccs1 (single isomer, unassigned)"
4,16,"C=CCNC(=O)C(=O)[C@@H]1CCCCCCCCC[C@H](NC(=O)N[C@H](CN2C(=O)c3ccccc3C2=O)C(C)(C)C)C(=O)N2CC3C([C@H]2C(=O)N1)C3(C)C (single isomer, unassigned)"
5,36,"CC1(NC(=O)N[C@H]2CCCCCCCCCC[C@@H](C(=O)C(N)=O)NC(=O)[C@@H]3C4C(CN3C2=O)C4(C)C)CCCCC1 (single isomer, unassigned)"
6,5,"C=CCNC(=O)C(=O)[C@@H]1CCCCCCCCC[C@H](NC(=O)N[C@H](CN(C)S(=O)(=O)c2cccs2)C(C)(C)C)C(=O)N2CC3C([C@H]2C(=O)N1)C3(C)C (single isomer, unassigned)"
7,20,"C=CCNC(=O)C(=O)[C@@H]1CCCCCCCCC[C@H](NC(=O)N[C@H](C(=O)C2CC2)C(C)C)C(=O)N2CC3C([C@H]2C(=O)N1)C3(C)C (single isomer, unassigned)"
8,10,"CCNC(=O)C(=O)[C@@H]1CCCCCCCCC[C@H](NC(=O)N[C@H](CN(C)S(=O)(=O)c2cccs2)C(C)(C)C)C(=O)N2CC3C([C@H]2C(=O)N1)C3(C)C (single isomer, unassigned)"
9,3,"C=CCNC(=O)C(=O)[C@@H]1CCCCCCCCC[C@H](NC(=O)N[C@H](CN2C(=O)C3CCC(C3)C2=O)C(C)(C)C)C(=O)N2CC3C([C@H]2C(=O)N1)C3(C)C (single isomer, unassigned)"
10,6000,"CC(C)(C)NC(=O)C(=O)[C@@H]1CCCCCCCCCC[C@H](NC(=O)OC(C)(C)C)C(=O)N2CC3C([C@H]2C(=O)N1)C3(C)C (single isomer, unassigned)"
11,3,"CN(C[C@@H](NC(=O)N[C@H]1CCCCCCCCC[C@@H](C(=O)C(N)=O)NC(=O)[C@@H]2C3C(CN2C1=O)C3(C)C)C(C)(C)C)S(C)(=O)=O (single isomer, unassigned)"
12,11,"CC1(C)C2CN3C(=O)[C@@H](NC(=O)N[C@H](C(=O)C4CC4)C4CCCCC4)CCCCCCCCC[C@@H](C(=O)C(N)=O)NC(=O)[C@@H]3C21 (single isomer, unassigned)"
13,11,"CC(C)[C@H](NC(=O)N[C@H]1CCCCCCCCC[C@@H](C(=O)C(N)=O)NC(=O)[C@@H]2C3C(CN2C1=O)C3(C)C)C(=O)C1CC1 (single isomer, unassigned)"
14,59,"CC(C)(C)OC(=O)N[C@H]1CCCCCCCCCC[C@@H](C(=O)C(N)=O)NC(=O)[C@@H]2C3C(CN2C1=O)C3(C)C (single isomer, unassigned)"
15,14,"CC(C)(C)NC(=O)N[C@H](C(=O)N1CC2C([C@H]1C(=O)NC(CC1CCC1)C(=O)C(N)=O)C2(C)C)C(C)(C)C (single isomer, unassigned) [BOCEPREVIR]"

# System: not listed separately
# Assay: Ratio of Ki for human neutrophil elastase to Ki for HCV NS3 protease
# Conditions: not given
# Method in brief: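 Selectivity index: Ki* against human neutrophil elastase divided by Ki* against HCV NS3 protease, both from enzyme binding measurements.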
row,Ratio Ki,Structure (SMILES)
1,2200,"CC(C)(C)NC(=O)N[C@H](C(=O)N1CC2C([C@H]1C(=O)NC(CC1CCC1)C(=O)C(N)=O)C2(C)C)C(C)(C)C (single isomer, unassigned) [BOCEPREVIR]"

# System: Rattus norvegicus
# Assay: (§1) AUC (0 to 6 hrs) in rat at 10 mg/kg, po
# Format: ADME, organism-based, Plasma
# Set-up: time < 6 hr, dose 10 mg/kg, route oral
# Conditions: in vivo, 6 h
# Method in brief: (§2)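 Rapid rat assay: oral dosing at 10 mg/kg in 0.4% HPMC. Blood drawn periodically and pooled; plasma AUC calculated over 0–6 h.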
row,Activity,Structure (SMILES)
1,Not Active,"C=CCNC(=O)C(=O)[C@@H]1CCCCCCCCC[C@H](NC(=O)N[C@H](C(=O)C2CC2)C(C)C)C(=O)N2CC3C([C@H]2C(=O)N1)C3(C)C (single isomer, unassigned)"

# System: not listed separately
# Assay: as §1
# Format: ADME, organism-based, Plasma
# Set-up: time < 6 hr, dose 10 mg/kg, route oral
# Conditions: plasma
# Method in brief: as §2
row,AUC(0-t) at 6 h [µM·h],Structure (SMILES)
1,0.4,"CN(C[C@@H](NC(=O)N[C@H]1CCCCCCCCC[C@@H](C(=O)C(=O)NCC2CC2)NC(=O)[C@@H]2C3C(CN2C1=O)C3(C)C)C(C)(C)C)S(=O)(=O)c1cccs1 (single isomer, unassigned)"
2,1.2,"C=CCNC(=O)C(=O)[C@@H]1CCCCCCCCC[C@H](NC(=O)N[C@H](CN2C(=O)c3ccccc3C2=O)C(C)(C)C)C(=O)N2CC3C([C@H]2C(=O)N1)C3(C)C (single isomer, unassigned)"
3,1.26,"C=CCNC(=O)C(=O)[C@@H]1CCCCCCCCC[C@H](NC(=O)N[C@H](CN(C)S(=O)(=O)c2cccs2)C(C)(C)C)C(=O)N2CC3C([C@H]2C(=O)N1)C3(C)C (single isomer, unassigned)"
4,0.31,"C=CCNC(=O)C(=O)[C@@H]1CCCCCCCCC[C@H](NC(=O)N[C@H](CN2C(=O)C3CCC(C3)C2=O)C(C)(C)C)C(=O)N2CC3C([C@H]2C(=O)N1)C3(C)C (single isomer, unassigned)"
